Results: ChEMBL document CHEMBL4400511, “Benzothiopyranoindole- and pyridothiopyranoindole-based antiproliferative agents targeting topoisomerases” (2019)
Active and inactive are the calls of the source. The calls are words filed in the database; no cut-off is given here.

What was measured:
[1] = tested on: HeLa; assay: Growth inhibition in human HeLa cells after 72 hrs by trypan blue dye-based assay; format: functional
Summary of the method: (§1)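 Three human tumour lines were used: HeLa (cervix adenocarcinoma), A-431 (epidermoid/squamous carcinoma) and MSTO-211H (biphasic mesothelioma). GI50 is the µM concentration giving 50% cell death relative to the untreated control culture. Ellipticine was run as reference.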

[2] = tested on: A-431; assay: Growth inhibition in human A431 cells after 72 hrs by trypan blue dye-based assay; format: functional; settings: A-431, 72 h; summary of the method: as §1
[3] = tested on: MSTO-211H; assay: Growth inhibition in human MSTO-211H cells after 72 hrs by trypan blue dye-based assay; format: functional; summary of the method: as §1
[4] = tested on: HeLa; assay: Induction of apoptosis in human HeLa cells assessed as early apoptotic cells at 20 uM after 18 hrs by Annexin-V-FITC/propidium iodide staining based flow cytometric analysis (reference value: 5.6%); format: functional
Summary of the method: (§2)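 HeLa cells were incubated 18 h without compound (control) or at 20 and 80 µM. They were stained with FITC-annexin V and propidium iodide and analysed by dual-parameter flow cytometry. Cells were scored as viable, early apoptotic, late apoptotic or necrotic.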

[5] = tested on: HeLa; assay: Induction of apoptosis in human HeLa cells assessed as late apoptotic cells at 20 uM after 18 hrs by Annexin-V-FITC/propidium iodide staining based flow cytometric analysis (reference value: 2.2%); format: functional; summary of the method: as §2
[6] = tested on: HeLa; assay: Induction of apoptosis in human HeLa cells assessed as necrotic cells at 20 uM after 18 hrs by Annexin-V-FITC/propidium iodide staining based flow cytometric analysis (reference value: 0.7%); format: functional; summary of the method: as §2
[7] = tested on: HeLa; assay: Induction of apoptosis in human HeLa cells assessed as viable cells at 20 uM after 18 hrs by Annexin-V-FITC/propidium iodide staining based flow cytometric analysis (reference value: 91.6%); format: functional; settings: read-out: Activity; summary of the method: as §2
[8] = tested on: HeLa; assay: Induction of apoptosis in human HeLa cells assessed as early apoptotic cells at 80 uM after 18 hrs by Annexin-V-FITC/propidium iodide staining based flow cytometric analysis (reference value: 5.6%); format: functional; summary of the method: as §2
[9] = tested on: HeLa; assay: Induction of apoptosis in human HeLa cells assessed as late apoptotic cells at 80 uM after 18 hrs by Annexin-V-FITC/propidium iodide staining based flow cytometric analysis (reference value: 2.2%); format: functional; summary of the method: as §2
[10] = tested on: HeLa; assay: Induction of apoptosis in human HeLa cells assessed as necrotic cells at 80 uM after 18 hrs by Annexin-V-FITC/propidium iodide staining based flow cytometric analysis (reference value: 0.7%); format: functional; summary of the method: as §2
[11] = tested on: HeLa; assay: Induction of apoptosis in human HeLa cells assessed as viable cells at 80 uM after 18 hrs by Annexin-V-FITC/propidium iodide staining based flow cytometric analysis (reference value: 91.6%); format: functional; settings: read-out: Activity; summary of the method: as §2
[12] = tested on: Salmon testes DNA; assay: Binding affinity to salmon DNA at compound to DNA ratio of 0.02 to 0.04 by linear flow dichroism analysis; format: nucleic-acid assay; settings: Salmonidae
[13] = biological target: DNA topoisomerase 2-alpha (Homo sapiens) (UniProt P11388); assay: Inhibition of recombinant human topoisomerase 2alpha assessed as decrease in relaxation of supercoiled pBR322 DNA after 60 mins by ethidium bromide staining based agarose gel electrophoresis method
Summary of the method: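 Topo II was incubated with supercoiled pBR322 DNA, with or without compound at a series of µM concentrations. Read-out is topoisomer formation from supercoiled DNA on a gel. Reference is 10 µM m-AMSA.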

[14] = biological target: T1, DNA topoisomerase 1 (Homo sapiens) (UniProt P11387); assay: Inhibition of recombinant human topoisomerase 1 assessed as decrease in relaxation of supercoiled pBR322 DNA after 60 mins by ethidium bromide staining based agarose gel electrophoresis method
T1 sequence (whole entry): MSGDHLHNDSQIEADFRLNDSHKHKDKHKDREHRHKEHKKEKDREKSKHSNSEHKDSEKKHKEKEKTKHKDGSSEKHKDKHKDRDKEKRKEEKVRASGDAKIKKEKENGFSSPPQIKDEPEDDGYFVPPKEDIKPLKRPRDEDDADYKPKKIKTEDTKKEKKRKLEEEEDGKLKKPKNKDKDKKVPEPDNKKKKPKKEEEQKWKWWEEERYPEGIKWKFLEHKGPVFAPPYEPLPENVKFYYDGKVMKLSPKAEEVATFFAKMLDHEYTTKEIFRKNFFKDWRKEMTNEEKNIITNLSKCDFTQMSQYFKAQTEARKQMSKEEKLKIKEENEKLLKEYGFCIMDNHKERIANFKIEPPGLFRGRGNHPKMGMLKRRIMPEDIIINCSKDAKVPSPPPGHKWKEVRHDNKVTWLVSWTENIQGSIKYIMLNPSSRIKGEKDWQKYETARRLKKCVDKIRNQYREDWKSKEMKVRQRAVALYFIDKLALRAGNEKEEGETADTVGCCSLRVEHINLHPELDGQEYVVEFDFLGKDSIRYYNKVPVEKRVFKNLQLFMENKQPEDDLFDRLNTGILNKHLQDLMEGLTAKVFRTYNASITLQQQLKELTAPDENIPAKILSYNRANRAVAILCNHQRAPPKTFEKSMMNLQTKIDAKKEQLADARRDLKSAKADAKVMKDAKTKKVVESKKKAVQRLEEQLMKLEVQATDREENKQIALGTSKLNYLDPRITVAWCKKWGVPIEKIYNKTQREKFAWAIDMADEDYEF
Summary of the method: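 Human recombinant Topo I was incubated with supercoiled pBR322 DNA, with or without compound at a series of µM concentrations. Read-out is the number of relaxed topoisomers formed.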

[15] = biological target: DNA topoisomerase 2-alpha (Homo sapiens) (UniProt P11388); assay: Poison activity at recombinant human topoisomerase-2 assessed as stabilization of covalent topo-2-DNA cleavage complex by measuring linear DNA formation up to 50 uM using supercoiled pBR322 DNA as substrate after 60 mins by agarose gel electrophoresis method
Summary of the method: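 Cleavable-complex assay: supercoiled pBR322 DNA was incubated with Topo II, with or without compound at a series of µM concentrations. Enzyme-mediated linear DNA marks cleavage-complex stabilisation. Reference poison is 10 µM m-AMSA.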

[16] = biological target: T1, DNA topoisomerase 1 (Homo sapiens); assay: Poison activity at recombinant human topoisomerase-1 assessed as stabilization of covalent topo-1-DNA cleavage complex by measuring nicked DNA formation using supercoiled pBR322 DNA as substrate after 60 mins by agarose gel electrophoresis method
Summary of the method: (§3)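 Cleavable-complex assay: supercoiled pBR322 DNA was incubated with Topo I, with or without compound at a series of µM concentrations. Nicked DNA formation marks covalent complex stabilisation. Reference is 0.5 µM camptothecin.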

[17] = biological target: T1, DNA topoisomerase 1 (Homo sapiens); assay: Poison activity at recombinant human topoisomerase-1 assessed as stabilization of covalent topo-1-DNA cleavage complex by measuring nicked DNA formation at 0.5 to 50 uM using supercoiled pBR322 DNA as substrate after 60 mins by agarose gel electrophoresis method; summary of the method: as §3

Sequence of DNA topoisomerase 2-alpha (Homo sapiens) (P11388 whole entry): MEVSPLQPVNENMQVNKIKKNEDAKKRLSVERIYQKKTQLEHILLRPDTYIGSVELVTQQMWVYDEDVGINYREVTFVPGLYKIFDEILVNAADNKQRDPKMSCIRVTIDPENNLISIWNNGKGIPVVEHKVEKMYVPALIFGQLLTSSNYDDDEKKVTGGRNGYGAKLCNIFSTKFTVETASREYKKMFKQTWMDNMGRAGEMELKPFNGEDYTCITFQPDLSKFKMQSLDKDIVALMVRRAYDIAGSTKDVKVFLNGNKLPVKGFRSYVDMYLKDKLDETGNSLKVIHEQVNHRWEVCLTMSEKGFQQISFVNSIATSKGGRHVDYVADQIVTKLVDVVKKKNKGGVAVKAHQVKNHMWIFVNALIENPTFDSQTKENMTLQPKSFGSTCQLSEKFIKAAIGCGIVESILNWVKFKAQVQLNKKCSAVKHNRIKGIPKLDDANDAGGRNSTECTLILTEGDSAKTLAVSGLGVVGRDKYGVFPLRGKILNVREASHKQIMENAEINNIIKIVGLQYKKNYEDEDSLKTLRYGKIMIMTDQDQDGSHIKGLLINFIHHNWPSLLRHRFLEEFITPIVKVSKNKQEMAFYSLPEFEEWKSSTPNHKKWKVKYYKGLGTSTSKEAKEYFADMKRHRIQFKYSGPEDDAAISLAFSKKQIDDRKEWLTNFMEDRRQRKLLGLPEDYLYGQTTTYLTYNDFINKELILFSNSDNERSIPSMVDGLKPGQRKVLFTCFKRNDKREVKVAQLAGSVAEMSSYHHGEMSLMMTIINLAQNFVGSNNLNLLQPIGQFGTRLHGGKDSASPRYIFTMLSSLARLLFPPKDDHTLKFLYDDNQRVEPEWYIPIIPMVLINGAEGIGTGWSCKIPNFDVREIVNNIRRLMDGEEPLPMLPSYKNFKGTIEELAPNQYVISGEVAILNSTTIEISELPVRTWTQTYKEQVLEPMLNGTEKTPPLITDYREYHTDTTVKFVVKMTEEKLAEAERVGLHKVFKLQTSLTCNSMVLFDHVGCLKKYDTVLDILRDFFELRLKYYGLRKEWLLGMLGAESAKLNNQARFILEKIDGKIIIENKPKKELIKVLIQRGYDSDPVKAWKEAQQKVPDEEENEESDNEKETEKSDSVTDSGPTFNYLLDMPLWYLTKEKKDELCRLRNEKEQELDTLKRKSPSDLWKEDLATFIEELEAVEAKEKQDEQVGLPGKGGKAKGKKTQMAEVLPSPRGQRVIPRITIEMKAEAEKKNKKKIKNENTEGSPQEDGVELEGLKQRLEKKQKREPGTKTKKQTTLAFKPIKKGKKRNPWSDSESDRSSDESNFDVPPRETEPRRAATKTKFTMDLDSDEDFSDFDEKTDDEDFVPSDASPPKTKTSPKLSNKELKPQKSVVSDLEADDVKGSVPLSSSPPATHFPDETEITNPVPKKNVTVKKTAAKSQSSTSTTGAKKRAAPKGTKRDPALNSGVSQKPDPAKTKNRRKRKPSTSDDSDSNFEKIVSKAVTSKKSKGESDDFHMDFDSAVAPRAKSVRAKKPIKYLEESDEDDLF

SMILES: COc1cc2c3sc4ccccc4c(=O)c3n(CCN(C)C)c2cc1OC
- GI50 [1]: 820 nM
- GI50 [2]: 330 nM
- GI50 [3]: 310 nM
- Activity [4]: 8.6%
- Activity [5]: 2.7%
- Activity [6]: 2%
- viability at 20 µM [7]: 86.7%
- Activity [8]: 31.5%
- Activity [9]: 17%
- Activity [10]: 7.7%
- viability at 80 µM [11]: 43.8%
- Activity [12]: Active
- inhibition [13]: Dose-dependent effect
- inhibition [14]: Dose-dependent effect
- Activity [15]: inactive
- Activity [16]: Dose-dependent effect
- Activity [17]: Active
